pIC50: −log10 of the molar value. Active and inactive are the calls of the source. The calls are words filed in the database; no cut-off is given here.
Assays:
[1] = target: T1, Transient receptor potential cation channel subfamily M member 8 (Rattus norvegicus, UniProt Q8R455); test: Antagonist activity at rat TRPM8 expressed in HEK293 cells assessed as reduction in menthol-induced calcium flux incubated for 60 mins by Fluo-4 NW-dye based fluorimetric assay; format: cell-based
How it was run: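 HEK293 cells stably expressing rat TRPM8, seeded 2 days ahead, loaded with Fluo-4 NW containing 2.5 mM probenecid; compounds in DMSO, 60 min at 37 °C in darkness. Four baseline cycles, 100 μM menthol stimulation, 15 further cycles read (ex 485/em 535 nm). Normalized to menthol + 10 μM AMTB coexposure; DMSO controls.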

[2] = target: Transient receptor potential cation channel subfamily V member 1 (Mus musculus) (UniProt Q704Y3); test: Antagonist activity at mouse TRPV1 expressed in human SH-SY5Y cells assessed as inhibition of capsaicin induced calcium influx at 0.001 to 100 uM incubated for 60 mins by Fluo-4 NW-dye based fluorimetric assay; format: cell-based
Chain of Transient receptor potential cation channel subfamily V member 1 (Mus musculus) (Q704Y3 whole entry): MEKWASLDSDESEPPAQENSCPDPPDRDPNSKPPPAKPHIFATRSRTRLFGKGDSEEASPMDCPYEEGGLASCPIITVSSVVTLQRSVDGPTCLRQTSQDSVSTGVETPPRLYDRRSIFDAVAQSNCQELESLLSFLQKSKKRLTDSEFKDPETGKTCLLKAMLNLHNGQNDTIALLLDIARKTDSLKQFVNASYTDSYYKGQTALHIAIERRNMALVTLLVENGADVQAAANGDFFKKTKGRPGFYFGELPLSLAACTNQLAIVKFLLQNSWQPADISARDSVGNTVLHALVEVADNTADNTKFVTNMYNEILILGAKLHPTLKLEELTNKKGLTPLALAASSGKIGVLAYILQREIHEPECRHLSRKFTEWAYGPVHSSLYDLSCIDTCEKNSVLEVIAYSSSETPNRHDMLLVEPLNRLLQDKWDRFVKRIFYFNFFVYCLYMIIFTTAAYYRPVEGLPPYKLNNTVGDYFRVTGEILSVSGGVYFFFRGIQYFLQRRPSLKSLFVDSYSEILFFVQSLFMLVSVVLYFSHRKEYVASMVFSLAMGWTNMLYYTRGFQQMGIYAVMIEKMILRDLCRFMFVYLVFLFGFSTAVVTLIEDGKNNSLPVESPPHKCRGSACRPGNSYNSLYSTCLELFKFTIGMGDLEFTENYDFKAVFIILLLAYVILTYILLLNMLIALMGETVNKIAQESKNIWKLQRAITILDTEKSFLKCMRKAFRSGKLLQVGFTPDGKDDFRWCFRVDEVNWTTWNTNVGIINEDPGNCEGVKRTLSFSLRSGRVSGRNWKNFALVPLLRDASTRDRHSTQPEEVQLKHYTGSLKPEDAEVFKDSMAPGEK
How it was run: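 SH-SY5Y cells stably expressing mouse TRPV1, seeded 2 days before, loaded with Fluo-4 NW plus 2.5 mM probenecid; compounds in DMSO added, 60 min at 37 °C in darkness. Four baseline cycles, then 10 μM capsaicin, recorded 15 more cycles (ex 485/em 535 nm). Signal normalized to capsaicin + 10 μM ruthenium red coexposure.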

[3] = target: Transient receptor potential cation channel subfamily M member 8 (Rattus norvegicus) (UniProt Q8R455); test: Reversible antagonist activity at rat TRPM8 expressed in HEK293 cells at 500 nM assessed as reduction in menthol-induced channel currents measured after drug wash out by whole cell patch clamp method; format: cell-based
Chain of Transient receptor potential cation channel subfamily M member 8 (Rattus norvegicus) (Q8R455 whole entry, looked up): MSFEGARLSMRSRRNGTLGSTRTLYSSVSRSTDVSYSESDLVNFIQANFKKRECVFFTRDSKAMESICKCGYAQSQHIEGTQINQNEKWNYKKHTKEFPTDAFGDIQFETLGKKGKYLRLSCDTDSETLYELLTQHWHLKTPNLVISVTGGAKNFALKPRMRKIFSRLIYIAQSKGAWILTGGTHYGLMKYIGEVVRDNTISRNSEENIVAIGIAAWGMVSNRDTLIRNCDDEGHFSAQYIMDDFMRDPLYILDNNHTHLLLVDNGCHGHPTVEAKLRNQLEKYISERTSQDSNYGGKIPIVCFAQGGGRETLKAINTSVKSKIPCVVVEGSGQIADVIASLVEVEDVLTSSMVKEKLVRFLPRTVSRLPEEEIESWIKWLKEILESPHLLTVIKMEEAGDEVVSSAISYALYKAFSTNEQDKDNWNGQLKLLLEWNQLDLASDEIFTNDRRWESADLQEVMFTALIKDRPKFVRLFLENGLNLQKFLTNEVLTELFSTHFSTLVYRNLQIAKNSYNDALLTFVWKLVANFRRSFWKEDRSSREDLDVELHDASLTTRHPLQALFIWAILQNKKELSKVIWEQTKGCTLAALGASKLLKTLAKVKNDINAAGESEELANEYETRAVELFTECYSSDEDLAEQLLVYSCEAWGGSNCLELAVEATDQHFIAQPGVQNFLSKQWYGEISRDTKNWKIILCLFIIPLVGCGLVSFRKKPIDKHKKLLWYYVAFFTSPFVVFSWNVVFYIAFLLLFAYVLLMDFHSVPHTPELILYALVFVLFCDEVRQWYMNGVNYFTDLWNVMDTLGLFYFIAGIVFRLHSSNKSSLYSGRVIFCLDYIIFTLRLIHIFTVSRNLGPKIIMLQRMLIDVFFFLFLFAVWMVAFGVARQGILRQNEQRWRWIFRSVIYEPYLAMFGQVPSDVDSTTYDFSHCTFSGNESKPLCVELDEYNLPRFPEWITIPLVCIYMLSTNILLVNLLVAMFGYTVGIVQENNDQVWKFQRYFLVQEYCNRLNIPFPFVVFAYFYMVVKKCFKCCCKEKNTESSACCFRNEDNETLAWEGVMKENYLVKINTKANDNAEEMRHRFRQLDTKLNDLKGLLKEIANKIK
How it was run: (§1)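 HEK293 cells transiently transfected with rat TRPM8 cDNA plus EGFP marker, recorded 24 h later by whole-cell patch clamp on EGFP-positive cells (3–5 MΩ pipettes). Extracellular (mM): 138 NaCl, 5.4 KCl, 2 CaCl2, 1 MgCl2, 10 glucose, 10 HEPES, pH 7.4. Currents evoked by 500 μM menthol, read at +80 and −80 mV; compound added during menthol exposure.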

[4] = target: Transient receptor potential cation channel subfamily M member 8 (Rattus norvegicus) (UniProt Q8R455); test: (§2) Antagonist activity at rat TRPM8 expressed in HEK293 cells assessed as reduction in menthol-induced channel currents by whole cell patch clamp method; format: cell-based
How it was run: (§3)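 HEK293 cells grown in DMEM/10% FBS, plated on poly-L-lysine coverslips, transiently transfected 24 h later with rat TRPM8 cDNA (3.6 μg) plus EGFP marker (total cDNA 4 μg). Whole-cell recordings 24 h post-transfection on EGFP-positive cells, 3–5 MΩ pipettes. Extracellular solution (mM): 138 NaCl, 5.4 KCl, 2 CaCl2, 1 MgCl2, 10 glucose, 10 HEPES, pH 7.4. Currents evoked by 500 μM menthol, monitored at +80 and −80 mV.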

[5] = target: T1, Transient receptor potential cation channel subfamily M member 8; test: as §2; format: cell-based; how it was run: as §3
[6] = target: Transient receptor potential cation channel subfamily M member 8 (Rattus norvegicus) (UniProt Q8R455); test: Antagonist activity at rat TRPM8 expressed in HEK293 cells at 500 nM assessed as reduction in menthol-induced channel currents by whole cell patch clamp method; format: cell-based; how it was run: as §1
Mus musculus [7] = test: Antinociceptive activity in sc dosed C57Bl/6J mouse assessed as inhibition of icilin induced wet-dog shakes pretreated 30 mins before icillin addition and measured after 30 mins by wet-dog shakes assay; format: functional, organism-based
How it was run: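 Male C57 mice, 5 weeks, ~30 g, acclimatized 30 min on two consecutive days. Compound (1, 10, 30 mg/kg; DMSO stock diluted in saline) or vehicle given s.c. 30 min before icilin 10 mg/kg i.p. (in 20% DMSO/1% Tween 80 in water). Gabapentin 25 mg/kg s.c. given 60 min before icilin. Wet-dog shakes counted over 30 min. Mean ± SEM, n = 6; two-way ANOVA with Bonferroni test.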

Mus musculus [8] = test: Antinociceptive activity in sc dosed C57/BL6 mouse assessed as inhibition of oxaliplatin induced cold allodynia administered as single dose injected into plantar surface of right hind paw on day 7 post oxaliplatin treatment and measured after 15 to 30 mins by acetone drop method; format: functional, organism-based
How it was run: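 Male C57 mice, 5 weeks, ~30 g. Oxaliplatin 6 mg/kg given on days 1, 3 and 5, with saline and 5% mannitol i.p.; tested on day 7. Antagonist stock in DMSO, diluted in saline, 0.1–1 μg injected in 25 μL into the plantar surface of the right hind paw. Acetone drop test after ~30 min habituation; paw sampled twice (~5 min apart) and averaged.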

[9] = Apparent permeability of the compound in 0.01 M phosphate buffer at pH 7.4 at 0.5 mM after 24 hrs by PAMPA; format: ADME
How it was run: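 Donor at 0.5 mM, diluted from 10 mM DMSO stock into 0.01 M phosphate buffer pH 7.4. Filter coated with 1% phosphatidylcholine in dodecane; acceptor is 5% DMSO in phosphate buffer. Incubated 24 h at room temperature with gentle shaking. Acceptor analysed by HPLC-UV at 220 nm against no-membrane references. Papp from Faller-modified Sugano equation; triplicate, with propranolol and furosemide as references.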

[10] = target: Transient receptor potential cation channel subfamily M member 8 (Rattus norvegicus) (UniProt Q8R455); test: Antagonist activity at rat TRPM8 expressed in HEK293 cells at 100 nM assessed as reduction in menthol-induced channel currents by whole cell patch clamp method; format: cell-based
[11] = Drug metabolism in mouse serum assessed as (S)-2-(Dibenzylamino)-3-(1H-indol-3-yl)propanoic Acid formation after 15 to 60 mins by HPLC analysis; format: ADME, cell-free
How it was run: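 DMSO stock diluted 1:1000 in mouse serum (from retro-orbital blood) and stirred at 37 °C. Samples taken at 15, 30 and 60 min, extracted with dichloromethane, then analysed by C18 HPLC (0.1% TFA water/acetonitrile gradient, 220 nm) for parent and acid metabolite. Blank serum checked for interfering peaks; acetylsalicylic acid used to verify hydrolytic activity. Triplicate.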

[12] = Chemical stability of compound in phosphate buffer at pH 7.4 after 15 to 60 mins by HPLC analysis; format: physicochemical
How it was run: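 DMSO stock (10 mg/mL) diluted 1:100 in phosphate buffer and stirred at 37 °C. At 15, 30 and 60 min, extracted with dichloromethane (1:1), dried under nitrogen, reconstituted in methanol and filtered. Analysed by C18 HPLC with a 0.1% TFA water/acetonitrile gradient (5–90% B over 7 min), 0.5 mL/min, 220 nm detection. Triplicate.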

[13] = target: Transient receptor potential cation channel subfamily M member 8 (Rattus norvegicus) (UniProt Q8R455); test: Reversible antagonist activity at rat TRPM8 expressed in HEK293 cells at 100 nM assessed as reduction in menthol-induced channel currents measured after drug wash out by whole cell patch clamp method; format: cell-based
Mus musculus [14] = test: Antinociceptive activity in C57Bl/6J mouse assessed as inhibition of icilin induced wet-dog shakes at 30 mg/kg, sc pretreated 30 mins before icillin addition and measured after 30 mins by wet-dog shakes assay; format: functional
How it was run: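 Male C57 mice, 5 weeks, ~30 g, acclimatized 30 min on two consecutive days. Compound (DMSO stock diluted in saline) given s.c. at 1, 10 or 30 mg/kg 30 min before icilin 10 mg/kg i.p. (20% DMSO/1% Tween 80). Wet-dog shakes counted over 30 min; mean ± SEM, n = 6; two-way ANOVA, Bonferroni.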

[15] = target: Transient receptor potential cation channel subfamily M member 8 (Homo sapiens, UniProt Q7Z2W7); test: Antagonist activity at TRPM8 (unknown origin) assessed as reduction in menthol-induced calcium influx
Chain of Transient receptor potential cation channel subfamily M member 8 (Homo sapiens, UniProt Q7Z2W7) (Q7Z2W7 whole entry): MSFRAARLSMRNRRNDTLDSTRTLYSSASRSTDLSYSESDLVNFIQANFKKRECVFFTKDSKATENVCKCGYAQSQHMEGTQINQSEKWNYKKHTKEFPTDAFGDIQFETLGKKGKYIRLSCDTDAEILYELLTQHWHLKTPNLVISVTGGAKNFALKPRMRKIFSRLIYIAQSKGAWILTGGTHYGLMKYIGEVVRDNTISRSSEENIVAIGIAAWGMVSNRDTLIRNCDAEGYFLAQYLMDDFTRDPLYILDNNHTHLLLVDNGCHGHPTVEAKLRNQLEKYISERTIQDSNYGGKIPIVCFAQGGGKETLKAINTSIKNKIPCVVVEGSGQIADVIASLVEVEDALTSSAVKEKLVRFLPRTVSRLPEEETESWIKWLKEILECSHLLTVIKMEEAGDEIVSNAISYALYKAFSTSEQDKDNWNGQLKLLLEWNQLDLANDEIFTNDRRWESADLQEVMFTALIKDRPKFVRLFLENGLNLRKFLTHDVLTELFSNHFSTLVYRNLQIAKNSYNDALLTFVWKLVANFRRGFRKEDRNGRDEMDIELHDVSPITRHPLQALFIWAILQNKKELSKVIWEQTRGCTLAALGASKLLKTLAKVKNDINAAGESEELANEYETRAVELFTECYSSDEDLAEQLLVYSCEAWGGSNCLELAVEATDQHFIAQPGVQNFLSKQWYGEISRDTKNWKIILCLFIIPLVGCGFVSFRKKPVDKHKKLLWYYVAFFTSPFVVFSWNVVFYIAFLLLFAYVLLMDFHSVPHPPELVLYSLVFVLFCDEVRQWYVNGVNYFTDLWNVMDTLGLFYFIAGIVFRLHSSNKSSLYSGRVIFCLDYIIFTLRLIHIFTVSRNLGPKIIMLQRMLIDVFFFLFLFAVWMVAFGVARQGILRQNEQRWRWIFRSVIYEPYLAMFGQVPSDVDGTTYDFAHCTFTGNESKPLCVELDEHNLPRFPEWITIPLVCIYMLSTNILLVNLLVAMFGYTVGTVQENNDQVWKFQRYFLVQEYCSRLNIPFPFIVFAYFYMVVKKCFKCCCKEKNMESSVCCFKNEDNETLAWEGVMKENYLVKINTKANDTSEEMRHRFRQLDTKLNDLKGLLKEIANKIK
How it was run: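 HEK293 cells stably expressing rat TRPM8, seeded 2 days ahead, loaded with Fluo-4 NW plus 2.5 mM probenecid. Compounds in DMSO preincubated 60 min at 37 °C in the dark. Four baseline cycles, then stimulation with 100 μM menthol and 15 further read cycles (ex 485, em 535 nm). Signal normalized to menthol + 10 μM AMTB coexposure. DMSO vehicle controls.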

Mus musculus [16] = test: Antinociceptive activity in C57Bl/6J mouse assessed as inhibition of icilin induced wet-dog shakes at 25 mg/kg, sc pretreated 1 hr before icillin addition and measured after 30 mins by wet-dog shakes assay; format: functional, organism-based
How it was run: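 Male C57 mice, 5 weeks, ~30 g, acclimatized 30 min on two consecutive days. Gabapentin in saline, 25 mg/kg s.c. 60 min before icilin (10 mg/kg i.p. in 20% DMSO/1% Tween 80). Wet-dog shakes counted over 30 min; mean ± SEM, n = 6; two-way ANOVA with Bonferroni.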

T1 sequence (Q8R455 whole entry): as the sequence (Q8R455 whole entry, looked up) above

## O=[N+]([O-])c1ccc(CN(CCc2c[nH]c3ccccc23)Cc2ccccc2)cc1
[1]
  pIC50: 5.52

## c1ccc(CN(CCc2c[nH]c3ccccc23)CC2CCCCC2)cc1
[2]
  inhibition: inactive
[3]
  inhibition: Active
[4]
  inhibition: Dose-dependent effect
[5]
  pIC50: 8.46
[6]
  inhibition: Active
[1]
  pIC50: 6.22

## Cn1cc(CCN(Cc2ccccc2)Cc2ccccc2)c2ccccc21
[1]
  pIC50: 5.48

## c1ccc(COc2ccc3[nH]cc(CCN(Cc4ccccc4)Cc4ccccc4)c3c2)cc1
[1]
  pIC50: 5.72

## COC(=O)[C@H](Cc1c[nH]c2ccccc12)N(Cc1ccccc1)Cc1ccccc1
Mus musculus [7]
  inhibition: Dose-dependent effect
[2]
  inhibition: inactive
Mus musculus [8]
  inhibition: Dose-dependent effect
[9]
  Papp at 24 h, 500 µM: 0.97 ×10⁻⁶ cm/s
[10]
  inhibition: Active
[4]
  inhibition: Dose-dependent effect
[5]
  pIC50: 9.70
[11]
  Drug metabolism: Metabolite_Detected
[12]
  Stability: Stable
[13]
  inhibition: Active
Mus musculus [14]
  inhibition in vivo at 30 mg/kg: 63%
[1]
  pIC50: 7.40

## Cc1cccc(COc2ccccc2C(=O)N(CCCN)Cc2cccs2)c1
[1]
  pIC50: 5.19

## O=[N+]([O-])c1ccc(CN2CCc3c([nH]c4ccccc34)C2c2ccccc2)cc1 (racemic)
[1]
  pIC50: 5.48

## c1ccc(CN(CCc2c[nH]c3ccccc23)Cc2ccccc2)cc1
[1]
  pIC50: 5.49

## O=C(O)c1ccc(CN2CCc3c([nH]c4ccccc34)C2c2ccccc2)cc1 (racemic)
[1]
  pIC50: < 4.00

## O=[N+]([O-])c1ccc(Sc2[nH]c3ccccc3c2CCN(Cc2ccccc2)Cc2ccccc2)c([N+](=O)[O-])c1
[1]
  pIC50: 5.66

## CC(C)(C)c1ccc(NC(=O)N2CCN(c3ncccc3Cl)CC2)cc1
[15]
  pIC50: 6.32

## O=C(CN1CCc2c([nH]c3ccccc23)C1c1ccccc1)c1ccccc1 (racemic)
[1]
  pIC50: 5.80

## c1cc2c3c(cccc3c1)CN(CCc1c[nH]c3ccccc13)C2
[1]
  pIC50: 4.93

## NCC1(CC(=O)O)CCCCC1
Mus musculus [16]
  inhibition: Active

## O=C(O)[C@H](Cc1c[nH]c2ccccc12)N(Cc1ccccc1)Cc1ccccc1
[9]
  Papp at 24 h, 500 µM: 3.17 ×10⁻⁶ cm/s
[1]
  pIC50: 5.09

## COC(=O)[C@@H](Cc1c[nH]c2ccccc12)N(Cc1ccccc1)Cc1ccccc1
[5]
  pIC50: 6.06

— ChEMBL document CHEMBL4251754, “Identification of a Potent Tryptophan-Based TRPM8 Antagonist With in Vivo Analgesic Activity” (J Med Chem, 2018)
